Results taken from ChEMBL document CHEMBL1151736, “Design, synthesis, and biological evaluation of a series of 2-hydroxyisoquinoline-1,3(2H,4H)-diones as dual inhibitors of human immunodeficiency virus type 1 integrase and the reverse transcriptase RNase H domain” (J Med Chem, 2008).

molecular target: T1, Human immunodeficiency virus type 1 integrase (Human immunodeficiency virus 1, UniProt Q7ZJM1); details: not given
T1 sequence (Q7ZJM1 whole entry): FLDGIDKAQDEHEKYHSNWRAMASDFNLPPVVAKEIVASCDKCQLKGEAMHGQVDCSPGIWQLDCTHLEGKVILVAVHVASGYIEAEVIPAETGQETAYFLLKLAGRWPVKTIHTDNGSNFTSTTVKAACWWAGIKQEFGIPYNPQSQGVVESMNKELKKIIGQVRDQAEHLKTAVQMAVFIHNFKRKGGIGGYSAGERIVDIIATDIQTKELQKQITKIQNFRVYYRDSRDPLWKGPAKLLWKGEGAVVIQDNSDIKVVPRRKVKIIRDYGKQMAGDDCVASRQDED

Compound | IC50
O=C1Cc2ccc(Cl)cc2C(=O)N1O | 0.8 µM
O=C1Cc2ccc(-c3ccc(O)c(O)c3)cc2C(=O)N1O | 0.56 µM
CCCCC(=O)Nc1ccc2c(c1)C(=O)N(O)C(=O)C2 | 18.8 µM
O=C1Cc2ccc(Br)cc2C(=O)N1O | 0.58 µM
O=C1Cc2ccc(-c3ccc(C(F)(F)F)cc3)cc2C(=O)N1O | 1.8 µM
CC(=O)Nc1ccc2c(c1)C(=O)N(O)C(=O)C2 | 0.59 µM
O=C1Cc2ccccc2C(=O)N1O | 6.32 µM
O=C(Nc1ccc2c(c1)C(=O)N(O)C(=O)C2)c1cccc([N+](=O)[O-])c1 | 8.9 µM
O=C1Cc2ccc(I)cc2C(=O)N1O | 1.22 µM
O=C(Nc1ccc2c(c1)C(=O)N(O)C(=O)C2)c1ccc(F)cc1 | 0.41 µM
O=C(Cc1ccc(F)cc1)Nc1ccc2c(c1)C(=O)N(O)C(=O)C2 | 0.13 µM
O=C(Cc1ccccc1)Nc1ccc2c(c1)C(=O)N(O)C(=O)C2 | 0.09 µM
O=C1Cc2ccc(O)cc2C(=O)N1O | 2.22 µM
O=C1Cc2ccc([N+](=O)[O-])cc2C(=O)N1O | 8.5 µM
O=C(Nc1ccc2c(c1)C(=O)N(O)C(=O)C2)c1ccccc1 | 1.24 µM
O=C1Cc2ccc(-c3ccccc3)cc2C(=O)N1O | 1.73 µM
O=C1Cc2ccc(-c3ccc(O)cc3)cc2C(=O)N1O | 5.42 µM
O=C1Cc2ccc(-c3ccc(F)cc3)cc2C(=O)N1O | 1.47 µM

molecular target: Human immunodeficiency virus type 1 reverse transcriptase (Human immunodeficiency virus 1) (UniProt Q72547); assay: Inhibition of HIV1 reverse transcriptase at 50 uM; details: not given
How it was run: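 RNA-dependent DNA polymerase activity: recombinant RT preincubated 10 min at 37 °C with compound (1.0, 10.0, 50.0 µM), then 10 min at 37 °C with poly(A)-oligo(dT) 20 µg/mL, 20 µM dTTP plus [3H]dTTP, 5 mM MgCl2, 100 mM KCl, 10 mM DTT, 50 mM Tris-HCl pH 8.0; TCA-precipitated radioactivity on nitrocellulose; percent inhibition.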

Compound | inhibition
O=C1Cc2ccc(Cl)cc2C(=O)N1O | 40%
O=C1Cc2ccc(-c3ccc(O)c(O)c3)cc2C(=O)N1O | 70%
CCCCC(=O)Nc1ccc2c(c1)C(=O)N(O)C(=O)C2 | 40%
O=C1Cc2ccc(Br)cc2C(=O)N1O | 40%
O=C1Cc2ccc(-c3ccc(C(F)(F)F)cc3)cc2C(=O)N1O | 40%
CC(=O)Nc1ccc2c(c1)C(=O)N(O)C(=O)C2 | 40%
O=C1Cc2ccccc2C(=O)N1O | 40%
O=C(Nc1ccc2c(c1)C(=O)N(O)C(=O)C2)c1cccc([N+](=O)[O-])c1 | 40%
O=C1Cc2ccc(I)cc2C(=O)N1O | 40%
O=C(Nc1ccc2c(c1)C(=O)N(O)C(=O)C2)c1ccc(F)cc1 | 40%
O=C(Cc1ccc(F)cc1)Nc1ccc2c(c1)C(=O)N(O)C(=O)C2 | 40%
O=C(Cc1ccccc1)Nc1ccc2c(c1)C(=O)N(O)C(=O)C2 | 40%
O=C1Cc2ccc(O)cc2C(=O)N1O | 40%
O=C1Cc2ccc([N+](=O)[O-])cc2C(=O)N1O | 40%
O=C(Nc1ccc2c(c1)C(=O)N(O)C(=O)C2)c1ccccc1 | 40%
O=C1Cc2ccc(-c3ccccc3)cc2C(=O)N1O | 40%
O=C1Cc2ccc(-c3ccc(O)cc3)cc2C(=O)N1O | 50%
O=C1Cc2ccc(-c3ccc(F)cc3)cc2C(=O)N1O | 60%

molecular target: not listed separately; assay: Inhibition of HIV1 RNase H; set-up: species or system Human immunodeficiency virus 1; details: not given

Compound | IC50
O=C1Cc2ccc(Cl)cc2C(=O)N1O | 28.9 µM
O=C1Cc2ccc(-c3ccc(O)c(O)c3)cc2C(=O)N1O | 6.6 µM
CCCCC(=O)Nc1ccc2c(c1)C(=O)N(O)C(=O)C2 | > 80 µM
O=C1Cc2ccc(Br)cc2C(=O)N1O | > 96 µM
O=C1Cc2ccc(-c3ccc(C(F)(F)F)cc3)cc2C(=O)N1O | 10.7 µM
CC(=O)Nc1ccc2c(c1)C(=O)N(O)C(=O)C2 | 40.7 µM
O=C1Cc2ccccc2C(=O)N1O | 5.9 µM
O=C(Nc1ccc2c(c1)C(=O)N(O)C(=O)C2)c1cccc([N+](=O)[O-])c1 | 10.8 µM
O=C1Cc2ccc(I)cc2C(=O)N1O | 58 µM
O=C(Nc1ccc2c(c1)C(=O)N(O)C(=O)C2)c1ccc(F)cc1 | 7.1 µM
O=C(Cc1ccc(F)cc1)Nc1ccc2c(c1)C(=O)N(O)C(=O)C2 | 35.3 µM
O=C(Cc1ccccc1)Nc1ccc2c(c1)C(=O)N(O)C(=O)C2 | > 80 µM
O=C1Cc2ccc(O)cc2C(=O)N1O | 37.4 µM
O=C1Cc2ccc([N+](=O)[O-])cc2C(=O)N1O | 48 µM
O=C(Nc1ccc2c(c1)C(=O)N(O)C(=O)C2)c1ccccc1 | 5.7 µM
O=C1Cc2ccc(-c3ccccc3)cc2C(=O)N1O | > 80 µM
O=C1Cc2ccc(-c3ccc(O)cc3)cc2C(=O)N1O | 7.2 µM
O=C1Cc2ccc(-c3ccc(F)cc3)cc2C(=O)N1O | 22.2 µM

tested on: Human immunodeficiency virus 1; assay: Antiviral activity against HIV1 3B infected in human MT4 cells assessed as inhibition virus-induced cytopathic effect by MTT assay; type: functional, organism-based; details: Human immunodeficiency virus 1, 3B

Compound | EC50
O=C1Cc2ccc(Cl)cc2C(=O)N1O | > 48 µM
O=C1Cc2ccc(-c3ccc(O)c(O)c3)cc2C(=O)N1O | > 89 µM
CCCCC(=O)Nc1ccc2c(c1)C(=O)N(O)C(=O)C2 | > 250 µM
O=C1Cc2ccc(Br)cc2C(=O)N1O | > 64 µM
O=C1Cc2ccc(-c3ccc(C(F)(F)F)cc3)cc2C(=O)N1O | > 47 µM
CC(=O)Nc1ccc2c(c1)C(=O)N(O)C(=O)C2 | 148 µM
O=C1Cc2ccc(I)cc2C(=O)N1O | > 70 µM
O=C(Nc1ccc2c(c1)C(=O)N(O)C(=O)C2)c1ccc(F)cc1 | > 120 µM
O=C(Cc1ccc(F)cc1)Nc1ccc2c(c1)C(=O)N(O)C(=O)C2 | > 116 µM
O=C(Cc1ccccc1)Nc1ccc2c(c1)C(=O)N(O)C(=O)C2 | > 121 µM
O=C1Cc2ccc(O)cc2C(=O)N1O | > 48 µM
O=C1Cc2ccc([N+](=O)[O-])cc2C(=O)N1O | > 205 µM
O=C(Nc1ccc2c(c1)C(=O)N(O)C(=O)C2)c1ccccc1 | 22 µM
O=C1Cc2ccc(-c3ccccc3)cc2C(=O)N1O | > 66 µM
O=C1Cc2ccc(-c3ccc(O)cc3)cc2C(=O)N1O | > 186 µM
O=C1Cc2ccc(-c3ccc(F)cc3)cc2C(=O)N1O | > 46 µM

molecular target: T1, Human immunodeficiency virus type 1 integrase; details: not given; remark: another data set of the same source

Compound | IC50
O=C1Cc2ccc(Br)cc2C(=O)N1O | 1.4 µM
O=C(Cc1ccc(F)cc1)Nc1ccc2c(c1)C(=O)N(O)C(=O)C2 | 0.75 µM
O=C(Cc1ccccc1)Nc1ccc2c(c1)C(=O)N(O)C(=O)C2 | 7.79 µM

molecular target: T1, Human immunodeficiency virus type 1 integrase; details: not given; remark: another data set of the same source

Compound | IC50
O=C1Cc2ccc(Br)cc2C(=O)N1O | 0.9 µM
O=C(Cc1ccc(F)cc1)Nc1ccc2c(c1)C(=O)N(O)C(=O)C2 | 0.02 µM
O=C(Cc1ccccc1)Nc1ccc2c(c1)C(=O)N(O)C(=O)C2 | 0.1 µM

tested on: Human immunodeficiency virus 1; assay: Selectivity ratio of IC50 for HIV1 RNase H to IC50 for HIV1 integrase; details: not given
How it was run: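 Ratio of the RNase H IC50 to the overall-integrase IC50. For RNase H, recombinant HIV-1 RT (4.5 pmol) was preincubated with compound for 10 min at 37 °C. It then ran 10 min at 37 °C on a 3H-RNA/DNA duplex with 6 mM MgCl2 and 80 mM KCl at pH 8.0, read by TCA-precipitated radioactivity. For integrase, ELISA used 1.6 µM integrase and 7 nM biotin/digoxigenin oligos with 10 mM MgCl2, 1 h at 37 °C.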

Compound | Ratio IC50
O=C1Cc2ccc(Cl)cc2C(=O)N1O | 36.1
O=C1Cc2ccc(-c3ccc(O)c(O)c3)cc2C(=O)N1O | 11.8
CCCCC(=O)Nc1ccc2c(c1)C(=O)N(O)C(=O)C2 | > 4.2
O=C1Cc2ccc(Br)cc2C(=O)N1O | > 166
O=C1Cc2ccc(-c3ccc(C(F)(F)F)cc3)cc2C(=O)N1O | 5.9
CC(=O)Nc1ccc2c(c1)C(=O)N(O)C(=O)C2 | 69
O=C(Nc1ccc2c(c1)C(=O)N(O)C(=O)C2)c1cccc([N+](=O)[O-])c1 | 1.2
O=C1Cc2ccc(I)cc2C(=O)N1O | 48.3
O=C(Nc1ccc2c(c1)C(=O)N(O)C(=O)C2)c1ccc(F)cc1 | 17.3
O=C(Cc1ccc(F)cc1)Nc1ccc2c(c1)C(=O)N(O)C(=O)C2 | 272
O=C(Cc1ccccc1)Nc1ccc2c(c1)C(=O)N(O)C(=O)C2 | > 889
O=C1Cc2ccc(O)cc2C(=O)N1O | 17
O=C1Cc2ccc([N+](=O)[O-])cc2C(=O)N1O | 5.6
O=C(Nc1ccc2c(c1)C(=O)N(O)C(=O)C2)c1ccccc1 | 4.7
O=C1Cc2ccc(-c3ccccc3)cc2C(=O)N1O | > 47
O=C1Cc2ccc(-c3ccc(O)cc3)cc2C(=O)N1O | 1.3
O=C1Cc2ccc(-c3ccc(F)cc3)cc2C(=O)N1O | 15.8

tested on: not listed separately; assay: Cytotoxicity against human MT4 cells by MTT assay; type: cell-based; details: not given

Compound | CC50
O=C1Cc2ccc(Cl)cc2C(=O)N1O | > 48 µM
O=C1Cc2ccc(-c3ccc(O)c(O)c3)cc2C(=O)N1O | > 89 µM
CCCCC(=O)Nc1ccc2c(c1)C(=O)N(O)C(=O)C2 | > 250 µM
O=C1Cc2ccc(Br)cc2C(=O)N1O | > 64 µM
O=C1Cc2ccc(-c3ccc(C(F)(F)F)cc3)cc2C(=O)N1O | > 47 µM
CC(=O)Nc1ccc2c(c1)C(=O)N(O)C(=O)C2 | > 250 µM
O=C1Cc2ccc(I)cc2C(=O)N1O | > 70 µM
O=C(Nc1ccc2c(c1)C(=O)N(O)C(=O)C2)c1ccc(F)cc1 | > 120 µM
O=C(Cc1ccc(F)cc1)Nc1ccc2c(c1)C(=O)N(O)C(=O)C2 | > 116 µM
O=C(Cc1ccccc1)Nc1ccc2c(c1)C(=O)N(O)C(=O)C2 | > 121 µM
O=C1Cc2ccc(O)cc2C(=O)N1O | > 48 µM
O=C1Cc2ccc([N+](=O)[O-])cc2C(=O)N1O | > 205 µM
O=C(Nc1ccc2c(c1)C(=O)N(O)C(=O)C2)c1ccccc1 | 84 µM
O=C1Cc2ccc(-c3ccccc3)cc2C(=O)N1O | > 66 µM
O=C1Cc2ccc(-c3ccc(O)cc3)cc2C(=O)N1O | > 186 µM
O=C1Cc2ccc(-c3ccc(F)cc3)cc2C(=O)N1O | > 46 µM
